Test results as given in PubChem BioAssay AID504409 (Broad Institute, 2011).
Records with an inconclusive call do not appear. The source made the active and inactive calls.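 The calls were made as follows: active = fitted curve reaches caspase activation of 10% of the positive control signal in every replicate test; inconclusive = tests disagree, or a test had a flat mid-level or poor fit; inactive = every replicate test called inactive.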

Legend:
[1] = tested on: MEF Flag-A1-IRES-BIM, caspase-Glo luminescence, 3 h; assay: apoptosis induction in A1/BIM co-expressing fibroblasts – cell-based, Flag-A1-IRES-BIM MEF, luminescence, dry powder, set 3, orthogonal assay for A1 inhibitor project, dose response (AID 504409)
Summary of the method: (§1)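 Read-out: caspase activation / Assay system: MEFs carrying Flag-A1-IRES-BIM construct / Buffer or medium: RPMI-1640 growth medium plus 10% heat-inactivated FBS / Measured by: CaspaseGlo luminescence / Schedule: 3 h exposure (37 °C, 5% CO2), 1 h room-temperature detection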

[2] = as above; conditions: MEF Flag-A1-IRES-BIM, caspase-Glo luminescence, 3 h; at 35 µM (top of the series)
Summary of the method: as §1

SMILES	AC10 [1] [µM]	caspase activation [2]
Cn1c(=O)c([N+](=O)[O-])c(Cl)c2ccccc21	1.84	–
Cn1c(=O)c(Sc2ccccn2)c(Sc2ccccn2)c2ccccc21	–	1.87% (inactive)
COCCn1c(=O)c([N+](=O)[O-])c(Sc2ccc(C)cc2)c2ccccc21	15.5	–
Cc1ccc(Sc2c(Sc3ccc(C)cc3)c3ccccc3n(Cc3ccccc3)c2=O)cc1	–	-0.908% (inactive)
O=C(COc1ccc(Cl)cc1Cl)NNc1nc(N2CCOCC2)nc(N2CCOCC2)n1	–	-1.06% (inactive)
C/C(=N\Nc1nc(N2CCCCC2)nc(N2CCCCC2)n1)c1ccc(F)cc1	–	0.551% (inactive)
COCCn1c(=O)c(Sc2ccc(C)cc2)c(Sc2ccc(C)cc2)c2ccccc21	–	-0.209% (inactive)
COc1ccc(CCNc2nc(N3CCOCC3)nc(N3CCOCC3)n2)cc1OC	–	0.077% (inactive)
CCn1c(=O)c([N+](=O)[O-])c(Cl)c2ccccc21	1.49	–
Cc1ccc(Sc2c(Sc3ccc(C)cc3)c3ccccc3n(C)c2=O)cc1	–	-0.308% (inactive)
Cn1c(=O)c([N+](=O)[O-])c(Sc2ccccn2)c2ccccc21	3	–
Cn1c(=O)c([N+](=O)[O-])c(S(C)(=O)=O)c2ccccc21	3.06	–
CC1(C)CCC(c2ccc(Cl)cc2)=C(CN2CCN(c3ccc(C(=O)NS(=O)(=O)c4ccc(N[C@H](CCN5CCOCC5)CSc5ccccc5)c(S(=O)(=O)C(F)(F)F)c4)cc3)CC2)C1	0.689	–
COc1ccc(N2CCN(c3nc(NCCc4ccc(OC)c(OC)c4)nc(N4CCOCC4)n3)CC2)cc1	–	0.186% (inactive)
Cc1ccc(S(=O)(=O)c2c([N+](=O)[O-])c(=O)n(C)c3ccccc23)cc1	4.11	–
COc1c([N+](=O)[O-])c(=O)n(C)c2ccccc12	–	1.51% (inactive)
O=c1[nH]c2ccccc2c(Cl)c1[N+](=O)[O-]	3.38	–
O=c1[nH]c2ccccc2c(O)c1[N+](=O)[O-]	–	0.941% (inactive)
COc1ccc(CCNc2nc(N3CCCC3)nc(N3CCCC3)n2)cc1OC	–	-0.336% (inactive)
COCCn1c(=O)c([N+](=O)[O-])c(Cl)c2ccccc21	1.46	–
CCn1c(=O)c(Sc2ccc(C)cc2)c(Sc2ccc(C)cc2)c2ccccc21	–	2.86% (inactive)
CCn1c(=O)c([N+](=O)[O-])c(Sc2ccc(C)cc2)c2ccccc21	–	1.63% (inactive)
COc1nc2ccccc2c(Sc2ccc(C)cc2)c1[N+](=O)[O-]	–	2.16% (inactive)
